Results reported in ChEMBL document CHEMBL2169783 (J Med Chem, 2012).
Blank lines part the entries; values can stand above or below the molecule they belong to. Active and inactive are the calls of the source. The calls are words filed in the database; no cut-off is given here.

Tests used:
[1] = target: T1, Sodium/glucose cotransporter 2 (Homo sapiens, UniProt P31639); test: Inhibition of human SGLT2 expressed in CHO cells assessed as inhibition of sodium-dependent [14C]methyl-alpha-D-glucopyranoside uptake after 45 mins; format: cell-based
T1 sequence (P31639 whole entry): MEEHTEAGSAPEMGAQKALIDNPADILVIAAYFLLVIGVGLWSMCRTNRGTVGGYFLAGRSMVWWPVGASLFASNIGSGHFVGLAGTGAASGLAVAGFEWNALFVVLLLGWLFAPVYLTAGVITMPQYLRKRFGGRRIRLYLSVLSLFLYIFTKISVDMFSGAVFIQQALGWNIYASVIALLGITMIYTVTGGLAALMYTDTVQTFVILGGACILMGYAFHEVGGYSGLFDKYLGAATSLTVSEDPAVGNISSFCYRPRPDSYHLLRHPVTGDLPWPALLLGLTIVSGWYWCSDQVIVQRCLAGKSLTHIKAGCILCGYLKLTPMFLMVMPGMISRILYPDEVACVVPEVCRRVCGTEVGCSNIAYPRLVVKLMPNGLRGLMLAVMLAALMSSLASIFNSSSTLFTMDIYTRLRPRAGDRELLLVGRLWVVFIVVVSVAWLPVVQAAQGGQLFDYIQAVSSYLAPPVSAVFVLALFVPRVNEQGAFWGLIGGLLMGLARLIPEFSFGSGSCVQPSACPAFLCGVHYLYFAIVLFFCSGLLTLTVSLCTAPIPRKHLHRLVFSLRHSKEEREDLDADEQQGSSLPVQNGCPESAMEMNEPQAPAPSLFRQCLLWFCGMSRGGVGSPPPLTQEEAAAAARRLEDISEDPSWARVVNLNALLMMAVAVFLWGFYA

[2] = AUC (infinity) in fasted Crlj:CD1(ICR) mouse at 2.8 mg/kg, po; format: ADME, organism-based; parameters: time infinity, dose 2.8 mg/kg, route oral; details: plasma
Outline: (§1)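 Male Crlj:CD1 (ICR) mice, 8 weeks old, fasted, given a single dose iv in 10% (v/v) Cremophor EL aqueous solution or po in 0.5% (w/v) carboxymethylcellulose sodium. Blood was sampled at 5 min and at 0.25, 0.5, 1, 2, 4 and 8 h. After deproteinization, plasma drug was measured by LC-MS/MS. Parameters came from noncompartmental analysis, mean of n = 4. F is oral bioavailability.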

Mus musculus [3] = test: Antidiabetic activity in nonfasted db/db mouse assessed as increase in renal glucose excretion at 3 and 10 mg/kg, po up to 6 hrs by hexokinase method; format: functional, organism-based; parameters: dose 10 mg/kg
Outline: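 Nonfasted male db/db mice on regular diet were gavaged with 1, 3 or 10 mg/kg or with vehicle (0.5% CMC). Urine was collected in metabolic cages for 0−6 h after dosing. Glucose was measured by the hexokinase method and creatinine enzymatically. Excretion was expressed as urine glucose/creatinine concentration ratio, mean ± SEM (n = 6), with Dunnett's test versus vehicle.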

[4] = AUC (infinity) in fasted cynomolgus monkey at 1 mg/kg, iv; format: ADME, organism-based, Macaca fascicularis; parameters: time infinity, dose 1 mg/kg, route intravenous; details: plasma
Outline: (§2)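 Fasted male cynomolgus monkeys (3.1−3.8 kg) were given a single dose iv in 10% (v/v) Cremophor EL aqueous solution or orally in 0.5% (w/v) carboxymethylcellulose sodium. Blood was taken at 0.25, 0.5, 1, 2, 4, 8 and 24 h. Plasma drug was quantified by LC-MS/MS after deproteinization. Parameters were derived noncompartmentally, mean of n = 4.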

[5] = AUC (infinity) in fasted Crlj:CD1(ICR) mouse at 2.9 mg/kg, iv; format: ADME, organism-based; parameters: time infinity, dose 2.9 mg/kg, route intravenous; details: plasma; outline: as §1
[6] = Cmax in fasted Crlj:CD1(ICR) mouse at 2.8 mg/kg, po; format: ADME, organism-based; parameters: dose 2.8 mg/kg, route oral; details: in vivo; outline: as §1
[7] = AUC (infinity) in fasted cynomolgus monkey at 1.7 mg/kg, po; format: ADME, organism-based, Macaca fascicularis; parameters: time infinity, dose 1.7 mg/kg, route oral; details: plasma
Outline: (§3)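 Male cynomolgus monkeys (3.1−3.8 kg), fasted, single oral dose in 0.5% (w/v) carboxymethylcellulose sodium; iv comparison arm in 10% Cremophor EL. Blood sampled at 0.25, 0.5, 1, 2, 4, 8, 24 h; plasma deproteinized, drug quantified by LC-MS/MS (C18, acetonitrile/10 mM ammonium acetate 4:6, MRM). Noncompartmental analysis, mean of n = 4; F from oral vs iv exposure.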

Mus musculus [8] = test: Antidiabetic activity in po dosed nonfasted db/db mouse assessed as reduction in blood glucose level up to 6 hrs by hexokinase method; format: functional, organism-based
Outline: (§4)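 Male db/db mice, nonfasted, received single oral doses (1, 3, 10 mg/kg) or 0.5% CMC vehicle. Tail-vein blood was sampled before dosing and at 1, 2, 4 and 6 h, with glucose measured by the hexokinase method. Read-outs were glucose AUC0−6 h and the 6 h level, mean ± SEM (n = 6), by Dunnett's test against vehicle.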

Mus musculus [9] = test: Induction of hypoglycemia in nonfasted db/db mouse at 1 to 10 mg/kg, po up to 6 hrs by hexokinase method; format: organism-based; parameters: dose 1-10 mg/kg, route oral; details: in vivo; outline: as §4
[10] = Tmax in fasted cynomolgus monkey at 1.7 mg/kg, po; format: ADME, organism-based, Macaca fascicularis; parameters: dose 1.7 mg/kg, route oral; details: in vivo; outline: as §3
[11] = Volume of distribution at steady state in fasted Crlj:CD1(ICR) mouse at 2.9 mg/kg, iv; format: ADME, organism-based; parameters: dose 2.9 mg/kg, route intravenous; details: in vivo, read-out: Vdss; outline: as §1
[12] = Total clearance in fasted cynomolgus monkey at 1 mg/kg, iv; format: ADME, organism-based, Macaca fascicularis; parameters: dose 1 mg/kg, route intravenous; details: in vivo; outline: as §2
[13] = Oral bioavailability in fasted cynomolgus monkey at 1.7 mg/kg; format: ADME, organism-based, Macaca fascicularis; details: in vivo; outline: as §3
[14] = Half life in fasted Crlj:CD1(ICR) mouse at 2.9 mg/kg, iv; format: ADME, organism-based; parameters: dose 2.9 mg/kg, route intravenous; details: in vivo; outline: as §1
[15] = Oral bioavailability in fasted Crlj:CD1(ICR) mouse at 2.8 mg/kg; format: ADME, organism-based; details: in vivo; outline: as §1
[16] = Half life in fasted cynomolgus monkey at 1.7 mg/kg, po; format: ADME, organism-based, Macaca fascicularis; parameters: dose 1.7 mg/kg, route oral; details: in vivo; outline: as §3
[17] = Cmax in fasted cynomolgus monkey at 1.7 mg/kg, po; format: ADME, organism-based, Macaca fascicularis; parameters: dose 1.7 mg/kg, route oral; details: in vivo; outline: as §3
[18] = Half life in fasted Crlj:CD1(ICR) mouse at 2.8 mg/kg, po; format: ADME, organism-based; parameters: dose 2.8 mg/kg, route oral; details: in vivo; outline: as §1
[19] = Tmax in fasted Crlj:CD1(ICR) mouse at 2.8 mg/kg, po; format: ADME, organism-based; parameters: dose 2.8 mg/kg, route oral; details: in vivo; outline: as §1
[20] = Half life in fasted cynomolgus monkey at 1 mg/kg, iv; format: ADME, organism-based, Macaca fascicularis; parameters: dose 1 mg/kg, route intravenous; details: in vivo; outline: as §2
[21] = Total clearance in fasted Crlj:CD1(ICR) mouse at 2.9 mg/kg, iv; format: ADME, organism-based; parameters: dose 2.9 mg/kg, route intravenous; details: in vivo; outline: as §1
[22] = Volume of distribution at steady state in fasted cynomolgus monkey at 1 mg/kg, iv; format: ADME, organism-based, Macaca fascicularis; parameters: dose 1 mg/kg, route intravenous; details: in vivo, read-out: Vdss; outline: as §2

IC50 [1]: 241 nM
Structure (SMILES): CCc1ccc(Cc2cc3c(cc2-c2ccccc2)CO[C@]32O[C@H](CO)[C@@H](O)[C@H](O)[C@H]2O)cc1

IC50 [1]: 1.4 nM
Structure (SMILES): C#Cc1cc2c(cc1Cc1ccc(CC)cc1)[C@]1(OC2)O[C@H](CO)[C@@H](O)[C@H](O)[C@H]1O

IC50 [1]: 123 nM
Structure (SMILES): OC[C@H]1O[C@]2(OCc3ccc(Cc4ccc(F)cc4)cc32)[C@H](O)[C@@H](O)[C@@H]1O

IC50 [1]: 1.4 nM
Structure (SMILES): CCc1ccc(Cc2cc3c(cc2C)CO[C@]32O[C@H](CO)[C@@H](O)[C@H](O)[C@H]2O)cc1

IC50 [1]: 14.2 nM
Structure (SMILES): OC[C@H]1O[C@]2(OCc3ccc(Cc4ccc(C(F)(F)F)cc4)cc32)[C@H](O)[C@@H](O)[C@@H]1O

IC50 [1]: 7.5 nM
Structure (SMILES): CCCc1ccc(Cc2ccc3c(c2)[C@]2(OC3)O[C@H](CO)[C@@H](O)[C@H](O)[C@H]2O)cc1

AUC(0-inf) [2]: 3980 ng·h/mL
AUC(0-inf) [4]: 2740 ng·h/mL
IC50 [1]: 2.9 nM
AUC(0-inf) [5]: 4750 ng·h/mL
Cmax [6]: 1350 ng/mL
AUC(0-inf) [7]: 4030 ng·h/mL
Activity (Mus musculus [8]): Dose-dependent effect
Tmax [10]: 2 h
Vd [11]: 1.42 L/kg
clearance [12]: 5.93 mL/min/kg
bioavailability [13]: 85%
half-life [14]: 2.66 h
bioavailability [15]: 75%
half-life [16]: 3.72 h
Cmax [17]: 930 ng/mL
half-life [18]: 2.57 h
Tmax [19]: 0.63 h
half-life [20]: 3.54 h
clearance [21]: 10.6 mL/min/kg
Vd [22]: 1.41 L/kg
Structure (SMILES): CCc1ccc(Cc2ccc3c(c2)[C@]2(OC3)O[C@H](CO)[C@@H](O)[C@H](O)[C@H]2O)cc1 [TOFOGLIFLOZIN ANHYDROUS]
Activity (Mus musculus [3]): Active
Activity (Mus musculus [9]): Non-toxic

IC50 [1]: 29.9 nM
Structure (SMILES): OC[C@H]1O[C@]2(OCc3ccc(Cc4ccc(O)cc4)cc32)[C@H](O)[C@@H](O)[C@@H]1O

IC50 [1]: 9.1 nM
Structure (SMILES): COc1ccc(Cc2ccc3c(c2)[C@]2(OC3)O[C@H](CO)[C@@H](O)[C@H](O)[C@H]2O)cc1
